Measurements taken from ChEMBL document CHEMBL3739264, “Synthesis and bio-evaluation of novel quinolino-stilbene derivatives as potential anticancer agents” (Bioorg Med Chem, 2015).
Calls of active or inactive are those of the source. The rule behind the calls is not given here.

Key:
HeLa [1] = assay: Cell cycle arrest in human HeLa cells assessed as accumulation at sub-G1 phase at 6 uM after 24 hrs by flow cytometry analysis relative to control; type: functional
In short: (§1)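 About 1 × 10^6 cells per plate seeded overnight, then treated with compound and harvested at set times. Cells fixed in 75% ethanol at -20°C for 12-24 h and stained 1 h with 100 µg/ml PI, 100 µg/ml RNase A and 0.3% NP-40 in PBS. DNA content measured by flow cytometry; phase fractions compared with sham-treated cells.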

HeLa [2] = assay: Cell cycle arrest in human HeLa cells assessed as accumulation at sub-G1 phase at 6 uM after 48 hrs by flow cytometry analysis relative to control; type: functional; in short: as §1
HeLa [3] = assay: Cell cycle arrest in human HeLa cells assessed as accumulation at S phase at 6 uM after 48 hrs by flow cytometry analysis relative to control; type: functional; in short: as §1
HeLa [4] = assay: Cell cycle arrest in human HeLa cells assessed as accumulation at G2/M phase at 6 uM after 48 hrs by flow cytometry analysis relative to control; type: functional; in short: as §1
HeLa [5] = assay: Cell cycle arrest in human HeLa cells assessed as accumulation at sub-G1 phase at 6 uM after 72 hrs by flow cytometry analysis relative to control; type: functional; in short: as §1
HeLa [6] = assay: Cell cycle arrest in human HeLa cells assessed as accumulation at G0-G1 phase at 6 uM after 72 hrs by flow cytometry analysis relative to control; type: functional; in short: as §1
MDA-MB-231 [7] = assay: Cell cycle arrest in human MDA-MB-231 cells assessed as accumulation at sub-G1 phase at 6 uM after 12 hrs by flow cytometry analysis relative to control; type: functional
In short: (§2)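 Cells seeded overnight at about 1 × 10^6 per plate, treated next morning, and harvested at set times. Fixed in 75% ethanol at -20°C for 12-24 h, then stained 1 h in PBS with 0.3% NP-40, 100 µg/ml RNase A and 100 µg/ml propidium iodide. Phase distribution read from DNA content by flow cytometry against sham-treated cells.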

MDA-MB-231 [8] = assay: Cell cycle arrest in human MDA-MB-231 cells assessed as accumulation at sub-G1 phase at 6 uM after 24 hrs by flow cytometry analysis relative to control; type: functional; in short: as §2
MDA-MB-231 [9] = assay: Cell cycle arrest in human MDA-MB-231 cells assessed as accumulation at G0-G1 phase at 6 uM after 24 hrs by flow cytometry analysis relative to control; type: functional; in short: as §1
MDA-MB-231 [10] = assay: Cell cycle arrest in human MDA-MB-231 cells assessed as accumulation at sub-G1 phase at 6 uM after 48 hrs by flow cytometry analysis relative to control; type: functional; in short: as §2
MDA-MB-231 [11] = assay: Cell cycle arrest in human MDA-MB-231 cells assessed as accumulation at sub-G1 phase at 6 uM after 72 hrs by flow cytometry analysis relative to control; type: functional; in short: as §2
MDA-MB-231 [12] = assay: Cell cycle arrest in human MDA-MB-231 cells assessed as accumulation at S phase at 6 uM after 72 hrs by flow cytometry analysis relative to control; type: functional; in short: as §1
[13] = Cell cycle arrest in human MCF10A cells assessed as accumulation at sub-G1 phase at 6 uM after 12 hrs by flow cytometry analysis relative to control; type: functional, cell-based; conditions: MCF-10A; in short: as §1
[14] = Cell cycle arrest in human MCF10A cells assessed as accumulation at S phase at 6 uM after 12 hrs by flow cytometry analysis relative to control; type: functional, cell-based; conditions: MCF-10A; in short: as §1
[15] = Cell cycle arrest in human MCF10A cells assessed as accumulation at sub-G1 phase at 6 uM after 24 hrs by flow cytometry analysis relative to control; type: functional, cell-based; conditions: MCF-10A; in short: as §1
[16] = Cell cycle arrest in human MCF10A cells assessed as accumulation at G0-G1 phase at 6 uM after 24 hrs by flow cytometry analysis relative to control; type: functional, cell-based; conditions: MCF-10A; in short: as §1
[17] = Cell cycle arrest in human MCF10A cells assessed as accumulation at G2/M phase at 6 uM after 24 hrs by flow cytometry analysis relative to control; type: functional, cell-based; conditions: MCF-10A; in short: as §1
[18] = Cell cycle arrest in human MCF10A cells assessed as accumulation at sub-G1 phase at 6 uM after 48 hrs by flow cytometry analysis relative to control; type: functional, cell-based; conditions: MCF-10A; in short: as §1
[19] = Cell cycle arrest in human MCF10A cells assessed as accumulation at G2/M phase at 6 uM after 48 hrs by flow cytometry analysis relative to control; type: functional, cell-based; conditions: MCF-10A; in short: as §1
[20] = Cell cycle arrest in human MCF10A cells assessed as accumulation at sub-G1 phase at 6 uM after 72 hrs by flow cytometry analysis relative to control; type: functional, cell-based; conditions: MCF-10A; in short: as §1
[21] = Cell cycle arrest in human MCF10A cells assessed as accumulation at G0-G1 phase at 6 uM after 72 hrs by flow cytometry analysis relative to control; type: functional, cell-based; conditions: MCF-10A; in short: as §1
[22] = Cell cycle arrest in human MCF10A cells assessed as accumulation at S phase at 6 uM after 72 hrs by flow cytometry analysis relative to control; type: functional, cell-based; conditions: MCF-10A; in short: as §1
HeLa [23] = assay: Induction of mitosis arrest in human HeLa cells assessed as condensation of chromosome at 6 uM after 12 hrs using DAPI staining by immunofluorescence microscopic analysis; type: functional, cell-based
In short: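 HeLa cells on coverslips treated 12 h, fixed in ice-cold methanol at -20°C. Stained with anti-α-tubulin and anti-lamin A (primary 1:200 overnight at 4°C, fluorescent secondary 1 h) and DAPI for DNA. Mitotic morphology scored by fluorescence microscopy.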

Tubulin (Homo sapiens) = Tubulin (Homo sapiens) (UniProt P68371+Q9H4B7+P0DPH7+P68366+Q13509+Q71U36+P04350+Q3ZCM7+P07437+P68363+Q9BQE3+Q6PEY2+Q13885+Q9BVA1+Q9BUF5); assay: Inhibition of tubulin (unknown origin) polymerization at 6 to 12 uM measured every 1 min for 1 hr by automated plate reader analysis; type: protein-complex assay
In short: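 Cell-free assay: 4 mg/ml tubulin in 80 mM PIPES, 2 mM MgCl2, 0.5 mM EGTA, 1 mM GTP, 10% glycerol, pH 6.9, added to wells with ligand pre-warmed 2-3 min at 37°C. A340 read every min for 1 h.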

HeLa [24] = assay: Antiproliferative activity against human HeLa cells after 72 hrs by SRB assay; type: functional, cell-based
In short: (§3)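 Cells seeded at 4,000-5,000/well for 16 h, then exposed 72 h to serial dilutions of compound in DMSO; sham DMSO as 100% and TCA-treated wells as 0%. Fixed in 10% TCA at 4°C for 1 h, stained with 0.4% SRB for 30 min, dye solubilised in 10 mmol Tris pH 10.5, read at 540 nm. IC50 from sigmoidal dose-response curves; two biological replicates, four technical each.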

MDA-MB-468 = assay: Antiproliferative activity against human MDA-MB-468 cells after 72 hrs by SRB assay; type: functional, cell-based; conditions: MDA-MB-468, 72 h; in short: as §3
[25] = Antiproliferative activity against human 184B5 cells after 72 hrs by SRB assay; type: cell-based; conditions: 184B5, 72 h; in short: as §3
[26] = Antiproliferative activity against human MCF10A cells after 72 hrs by SRB assay; type: cell-based; conditions: MCF-10A; in short: as §3
HeLa [27] = assay: Cell cycle arrest in human HeLa cells assessed as accumulation at G2/M phase at 6 uM after 12 hrs by flow cytometry analysis relative to control; type: functional; in short: as §1

With `FC(F)(F)c1cccc(/C=C\c2cc3ccccc3nc2Cl)c1` the Activity (HeLa [1]) was 17.8%, the Activity (HeLa [2]) was 40.6% and the Activity (HeLa [3]) was 12.9%. The Activity (HeLa [4]) was 23.9%, the Activity (HeLa [5]) was 46% and the Activity (HeLa [6]) was 22.9%. The Activity (MDA-MB-231 [7]) was 8.5%, the Activity (MDA-MB-231 [8]) was 12.8% and the Activity (MDA-MB-231 [9]) was 34%. The Activity (MDA-MB-231 [10]) was 23.8%, the Activity (MDA-MB-231 [11]) was 31.3% and the Activity (MDA-MB-231 [12]) was 14.2%. The Activity [13] was 3.4%, the Activity [14] was 52.9% and the Activity [15] was 7.3%. For the same molecule, the Activity [16] was 49.2%, the Activity [17] was 8.3% and the Activity [18] was 12.9%. It also gave an Activity [19] of 6.2%, an Activity [20] of 12.1% and an Activity [21] of 70.6%. For the same molecule, the Activity [22] was 12.1%, the Activity (HeLa [23]) was “Active” and the inhibition (Tubulin (Homo sapiens)) was “Active”. The IC50 (HeLa [24]) was 2.85 µM, the IC50 (MDA-MB-468) was 3.7 µM and the IC50 [25] was 6.15 µM. It also gave an IC50 [26] of 6.01 µM and an Activity (HeLa [27]) of 78.9%.
